Consider 9 compounds from ChEMBL document CHEMBL4373711, “Development of 3,5-Dinitrophenyl-Containing 1,2,4-Triazoles and Their Trifluoromethyl Analogues as Highly Efficient Antitubercular Agents Inhibiting Decaprenylphosphoryl-β-d-ribofuranose 2'-Oxidase” (J Med Chem, 2019).

Format in all cases: functional
Assay [1] relates to Mycobacterium kansasii. Put plainly: Antimycobacterial activity against Mycobacterium kansasii CNCTC My 235/80 after 14 days. Conditions: CNCTC My 235/80, 336 h. In short, it runs like this: (§1)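 Microdilution in Šula's semisynthetic medium; compounds in DMSO at 32–0.03 µM. Inoculum from 1.0 McFarland suspension diluted 10-4. […] Isoniazid and rifampicin as reference drugs.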

For assay [2], the system named is Mycobacterium tuberculosis. The experiment in a line: Antimycobacterial activity against Mycobacterium tuberculosis H37Rv CNCTC My 331/88 after 21 days. Conditions: H37Rv CNCTC My 331/88, 504 h. In short, it runs like this:
(§2)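 M. tuberculosis strains (H37Rv and clinical MDR/XDR isolates) tested by microdilution in Šula's semisynthetic medium. Compounds were dissolved in DMSO and tested at 32 to 0.03 µM in twofold steps. Inoculum was a 1.0 McFarland suspension diluted 10-3. Plates were incubated at 37 °C and read at 14 and 21 days.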

For assay [3], the system named is Mycobacterium avium. The experiment in a line: Antimycobacterial activity against Mycobacterium avium CNCTC My 330/88 after 14 days. As to conditions: CNCTC My 330/88, 336 h. The gist of the method:
(§3)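 M. avium was tested by microdilution in Šula's semisynthetic medium, with compounds dissolved in DMSO and serially diluted from 1000 down to 1. Inoculum was a 1.0 McFarland suspension diluted 10-5. Plates were incubated at 37 °C and read at 14 and 21 days. […] Isoniazid and rifampicin served as standards.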

For assay [4], the system named is Mycobacterium avium. The experiment in a line: Antimycobacterial activity against Mycobacterium avium CNCTC My 330/88 after 21 days. As to conditions: CNCTC My 330/88, 504 h. The gist of the method:
as §3

In assay [5] the test system is Mycobacterium kansasii. Put plainly: Antimycobacterial activity against Mycobacterium kansasii 6509/96 after 14 days. Conditions: 6509/96, 336 h. In short, it runs like this: as §1
Assay [6] relates to Mycobacterium kansasii. Put plainly: Antimycobacterial activity against Mycobacterium kansasii 6509/96 after 7 days. Conditions: 6509/96, 168 h. In short, it runs like this:
as §1

For assay [7], the system named is Mycobacterium kansasii. The experiment in a line: Antimycobacterial activity against Mycobacterium kansasii 6509/96 after 21 days. As to conditions: 6509/96, 504 h. In short, it runs like this:
as §1

For assay [8], the system named is Mycobacterium kansasii. The experiment in a line: Antimycobacterial activity against Mycobacterium kansasii CNCTC My 235/80 after 21 days. As to conditions: CNCTC My 235/80, 504 h. The gist of the method:
as §1

Assay [9] has as its system Mycobacterium tuberculosis. Put plainly: Antimycobacterial activity against Mycobacterium tuberculosis H37Rv CNCTC My 331/88 after 14 days. Conditions: H37Rv CNCTC My 331/88, 336 h. The gist of the method:
as §2

The subject of assay [10] is Mycobacterium kansasii. The experiment in a line: Antimycobacterial activity against Mycobacterium kansasii CNCTC My 235/80 after 7 days. As to conditions: CNCTC My 235/80, 168 h. In short, it runs like this:
as §1

Values after ≈ are worked out from the molar mass of the structure shown.

What is called MIC99 is an inhibitory concentration at the 99% level, which refers to growth in some studies and to a panel of isolates in others. Regarding `O=C(NNC(=S)NCc1ccc(Cl)cc1Cl)c1cc([N+](=O)[O-])cc([N+](=O)[O-])c1`, the MIC99 was 16 µM (≈ 7.11 µg/mL) against Mycobacterium kansasii [1]; 8 µM (≈ 3.55 µg/mL) in [2]; 16 µM (≈ 7.11 µg/mL) against Mycobacterium avium [3]; 32 µM (≈ 14.2 µg/mL) in the assay on Mycobacterium avium [4]; 16 µM (≈ 7.11 µg/mL) in the assay with Mycobacterium kansasii [5]; 16 µM (≈ 7.11 µg/mL) with Mycobacterium kansasii [6]. Moreover, the MIC99 in the assay with Mycobacterium kansasii [7] stood at 16 µM (≈ 7.11 µg/mL); against Mycobacterium kansasii [8] it was 16 µM (≈ 7.11 µg/mL); in assay [9], 8 µM (≈ 3.55 µg/mL); with Mycobacterium kansasii [10], 16 µM (≈ 7.11 µg/mL).

For `CCn1c(SCc2cc([N+](=O)[O-])cc([N+](=O)[O-])c2)nnc1-c1ccccc1`, the MIC99 stood at 2 µM (≈ 0.771 µg/mL) with Mycobacterium kansasii [1]; 4 µM (≈ 1.54 µg/mL) in [2]; 250 µM (≈ 96.4 µg/mL) against Mycobacterium avium [3]; 250 µM (≈ 96.4 µg/mL) against Mycobacterium avium [4]; 4 µM (≈ 1.54 µg/mL) against Mycobacterium kansasii [5]; 2 µM (≈ 0.771 µg/mL) in the assay with Mycobacterium kansasii [6]. Moreover, the MIC99 was 4 µM (≈ 1.54 µg/mL) against Mycobacterium kansasii [7], 4 µM (≈ 1.54 µg/mL) with Mycobacterium kansasii [8], 2 µM (≈ 0.771 µg/mL) in [9] and 2 µM (≈ 0.771 µg/mL) with Mycobacterium kansasii [10].

On to `O=[N+]([O-])c1cc(CSc2nnc(-c3ccccc3)n2Cc2ccc(Br)cc2)cc([N+](=O)[O-])c1`, for which the MIC99 in the assay on Mycobacterium kansasii [1] was found to be 4 µM (≈ 2.11 µg/mL); in [2], 2 µM (≈ 1.05 µg/mL); against Mycobacterium avium [3] it was 250 µM (≈ 132 µg/mL); against Mycobacterium avium [4], 250 µM (≈ 132 µg/mL); against Mycobacterium kansasii [5], 4 µM (≈ 2.11 µg/mL); in the assay with Mycobacterium kansasii [6], 2 µM (≈ 1.05 µg/mL). Further, the MIC99 in the assay on Mycobacterium kansasii [7] turned out to be 4 µM (≈ 2.11 µg/mL); in the assay on Mycobacterium kansasii [8], 4 µM (≈ 2.11 µg/mL); in [9], 2 µM (≈ 1.05 µg/mL); in the assay with Mycobacterium kansasii [10], 2 µM (≈ 1.05 µg/mL).

In the case of `O=[N+]([O-])c1cc(-c2nnc(SCc3ccc(Br)cc3)n2Cc2ccccc2)cc(C(F)(F)F)c1`, the MIC99 worked out at 1 µM (≈ 0.549 µg/mL) in the assay on Mycobacterium kansasii [1]; 1 µM (≈ 0.549 µg/mL) in assay [2]; 250 µM (≈ 137 µg/mL) against Mycobacterium avium [3]; 250 µM (≈ 137 µg/mL) with Mycobacterium avium [4]; 1 µM (≈ 0.549 µg/mL) against Mycobacterium kansasii [5]; 0.5 µM (≈ 0.275 µg/mL) against Mycobacterium kansasii [6]. The MIC99 with Mycobacterium kansasii [7] came out at 2 µM (≈ 1.1 µg/mL); in the assay on Mycobacterium kansasii [8], 1 µM (≈ 0.549 µg/mL); in assay [9], 1 µM (≈ 0.549 µg/mL); with Mycobacterium kansasii [10], 0.5 µM (≈ 0.275 µg/mL).

For the compound `O=C(NNC(=S)NCc1ccccc1)c1cc([N+](=O)[O-])cc([N+](=O)[O-])c1`, the MIC99 is 32 µM (≈ 12 µg/mL) against Mycobacterium kansasii [1]; 8 µM (≈ 3 µg/mL) in assay [2]; 62 µM (≈ 23.3 µg/mL) in the assay on Mycobacterium avium [3]; 62 µM (≈ 23.3 µg/mL) in the assay on Mycobacterium avium [4]; 16 µM (≈ 6.01 µg/mL) in the assay on Mycobacterium kansasii [5]; 16 µM (≈ 6.01 µg/mL) against Mycobacterium kansasii [6]. Besides, the MIC99 came out at 16 µM (≈ 6.01 µg/mL) against Mycobacterium kansasii [7], 32 µM (≈ 12 µg/mL) against Mycobacterium kansasii [8], 8 µM (≈ 3 µg/mL) in assay [9] and 32 µM (≈ 12 µg/mL) in the assay with Mycobacterium kansasii [10].

In the case of `COc1ccc(CSc2nnc(-c3ccccc3)n2Cc2cc([N+](=O)[O-])cc([N+](=O)[O-])c2)cc1`, the MIC99 in the assay with Mycobacterium kansasii [1] was greater than 32 µM; in [2] it was 16 µM (≈ 7.64 µg/mL); against Mycobacterium avium [3], 250 µM (≈ 119 µg/mL); against Mycobacterium avium [4], 250 µM (≈ 119 µg/mL); with Mycobacterium kansasii [5], greater than 32 µM; against Mycobacterium kansasii [6], greater than 32 µM. In addition, the MIC99 was 16 µM (≈ 7.64 µg/mL) in assay [9] and greater than 32 µM against Mycobacterium kansasii [10].

Take `NNC(=O)c1ccncc1` [ISONIAZID]: the MIC99 was greater than 250 µM with Mycobacterium kansasii [1]; greater than 250 µM in the assay on Mycobacterium avium [3]; greater than 250 µM in the assay with Mycobacterium avium [4]; 4 µM (≈ 0.549 µg/mL) in the assay on Mycobacterium kansasii [5]; 2 µM (≈ 0.274 µg/mL) in the assay on Mycobacterium kansasii [6]; 4 µM (≈ 0.549 µg/mL) in the assay on Mycobacterium kansasii [7]. In addition, the MIC99 with Mycobacterium kansasii [8] and against Mycobacterium kansasii [10] was greater than 250 µM throughout.

`CCCCCCCCSc1nnc(-c2cc([N+](=O)[O-])cc(C(F)(F)F)c2)n1Cc1ccccc1`: the MIC99 against Mycobacterium kansasii [1] was 2 µM (≈ 0.985 µg/mL); in assay [2] it was 2 µM (≈ 0.985 µg/mL); in the assay on Mycobacterium avium [3] it was 250 µM (≈ 123 µg/mL); against Mycobacterium avium [4], 250 µM (≈ 123 µg/mL); in the assay on Mycobacterium kansasii [8] it was 2 µM (≈ 0.985 µg/mL); in [9], 2 µM (≈ 0.985 µg/mL). In addition, in the assay with Mycobacterium kansasii [10], the MIC99 was 1 µM (≈ 0.493 µg/mL).

As for `O=[N+]([O-])c1cc(CSc2nnc(CCCCCO)n2Cc2ccccc2)cc([N+](=O)[O-])c1`, the MIC99 in the assay on Mycobacterium kansasii [1] is 16 µM (≈ 7.32 µg/mL); in assay [2] it was 32 µM (≈ 14.6 µg/mL); in the assay on Mycobacterium avium [3] it was greater than 1000 µM; in the assay with Mycobacterium avium [4] it was greater than 1000 µM; with Mycobacterium kansasii [5] it was 32 µM (≈ 14.6 µg/mL); in the assay with Mycobacterium kansasii [6], 16 µM (≈ 7.32 µg/mL). Further, the MIC99 in the assay on Mycobacterium kansasii [7] stood at 32 µM (≈ 14.6 µg/mL); in the assay with Mycobacterium kansasii [8], 32 µM (≈ 14.6 µg/mL); in [9], 16 µM (≈ 7.32 µg/mL); in the assay with Mycobacterium kansasii [10], 8 µM (≈ 3.66 µg/mL).
